Test results from ChEMBL document CHEMBL1145853, “Design, synthesis, and biological evaluation of cytotoxic 11-alkenylindenoisoquinoline topoisomerase I inhibitors and indenoisoquinoline-camptothecin hybrids” (2003).

Key:
HOP-62 = assay: Cytotoxic concentration against human lung HOP-62 cell line growth inhibition; assay type: functional
OVCAR-3 = assay: Cytotoxic concentration against human ovarian OVCAR-3 cell line growth inhibition; assay type: functional
HCT-116 = assay: Cytotoxic concentration against human colon HCT116 cell line growth inhibition; assay type: functional
UACC-62 = assay: Cytotoxic concentration against human melanoma UACC-62 cell line growth inhibition; assay type: functional
[1] = target: T1, DNA topoisomerase 1 (Homo sapiens) (UniProt P11387); assay: Activity to produce DNA topoisomerase I-mediated DNA cleavage at concentration up to 10 uM
T1 sequence (whole entry): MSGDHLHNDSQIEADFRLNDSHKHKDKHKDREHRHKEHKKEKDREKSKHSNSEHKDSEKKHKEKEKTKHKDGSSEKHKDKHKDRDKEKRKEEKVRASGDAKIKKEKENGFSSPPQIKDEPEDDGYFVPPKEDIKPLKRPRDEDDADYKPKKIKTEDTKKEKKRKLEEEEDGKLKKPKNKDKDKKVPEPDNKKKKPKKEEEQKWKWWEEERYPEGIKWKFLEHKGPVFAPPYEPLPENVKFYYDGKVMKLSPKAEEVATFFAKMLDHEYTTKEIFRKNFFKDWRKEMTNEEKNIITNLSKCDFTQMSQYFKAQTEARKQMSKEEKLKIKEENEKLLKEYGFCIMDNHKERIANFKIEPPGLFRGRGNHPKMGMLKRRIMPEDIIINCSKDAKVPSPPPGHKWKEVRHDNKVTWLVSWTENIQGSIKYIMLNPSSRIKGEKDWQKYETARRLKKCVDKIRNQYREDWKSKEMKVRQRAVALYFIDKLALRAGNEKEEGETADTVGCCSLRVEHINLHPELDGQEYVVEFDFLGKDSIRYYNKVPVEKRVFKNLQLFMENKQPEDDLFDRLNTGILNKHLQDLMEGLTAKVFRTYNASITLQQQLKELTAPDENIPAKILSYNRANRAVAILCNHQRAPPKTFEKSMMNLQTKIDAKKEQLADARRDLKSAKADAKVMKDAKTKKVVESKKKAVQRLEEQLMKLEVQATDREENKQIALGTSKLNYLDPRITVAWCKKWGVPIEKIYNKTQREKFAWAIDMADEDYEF
How it was run: (§1)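 Human recombinant top1, purified from baculovirus, was incubated for 30 min at 22 °C with the drug at up to 10 μM. The substrate was a 161 bp PvuII/HindIII fragment of pBluescript SK(-), 3'-end-labeled at the HindIII site by Klenow fill-in with [α-32P]dGTP, about 50 000 dpm per reaction. Reactions were stopped with SDS (0.5% final) and run on denaturing 16% polyacrylamide/7 M urea gels. Cleavage was scored semiquantitatively.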

DU-145 = assay: Cytotoxic concentration against human prostate DU-145 cell line growth inhibition; assay type: functional
SN12C = assay: Cytotoxic concentration against human renal SN12C cell line growth inhibition; assay type: functional
SF-539 = assay: Cytotoxic concentration against human CNS SF-539 cell line growth inhibition; assay type: functional
MDA-MB-435 = assay: Cytotoxic concentration against human breast MDA-MB-435 cell line growth inhibition; assay type: functional
[2] = target: T1, DNA topoisomerase 1 (Homo sapiens); assay: Activity to produce DNA topoisomerase I-mediated DNA cleavage at concentration up to 10 uM; +, indicates weak activity; how it was run: as §1
Cancer cell lines = assay: Mean graph midpoint for growth inhibition of all human cancer cell lines; assay type: functional
[3] = target: T1, DNA topoisomerase 1 (Homo sapiens); assay: Activity to produce DNA topoisomerase I-mediated DNA cleavage at concentration up to 10 uM; +++, greater activity than the parent compound 2; how it was run: as §1

| Activity [1] | Activity [2] | Activity [3] | SMILES | GI50 (HOP-62) | GI50 (OVCAR-3) | GI50 (HCT-116) | GI50 (UACC-62) | GI50 (DU-145) | GI50 (SN12C) | GI50 (SF-539) | GI50 (MDA-MB-435) | MGM (Cancer cell lines) |
| --- | --- | --- | --- | --- | --- | --- | --- | --- | --- | --- | --- | --- |
| 0 |  |  | COc1cc2c3c(n(C)c(=O)c2cc1OC)-c1cc2c(cc1/C3=C\CCCBr)OCO2 | 19.4 µM | 58.1 µM | 37.8 µM | 11.4 µM | 67.8 µM | > 100 µM | 30 µM | > 100 µM |  |
|  |  |  | O=c1c2ccccc2cc2n1Cc1cc3ccccc3nc1-2 [ROSETTACIN] | 68.2 µM | 39.8 µM | 32.7 µM | 97.2 µM | > 100 µM | > 100 µM | 66.7 µM | 41.8 µM |  |
|  |  |  | COc1cc2c3c(n(C)c(=O)c2cc1OC)-c1cc2c(cc1/C3=C\CCCCBr)OCO2 |  | > 100 µM |  | > 100 µM |  | > 100 µM |  | > 100 µM |  |
| 0 |  |  | COc1cc2c3c(n(C)c(=O)c2cc1OC)-c1cc2c(cc1/C3=C/CCCI)OCO2 | 27.6 µM | 22.8 µM | 0.56 µM | 3.5 µM | 28.7 µM | 8.8 µM | 4.3 µM | 5.2 µM |  |
|  | indicates weak activity |  | COc1cc2cc3n(c(=O)c2cc1OC)Cc1cc2ccccc2nc1-3 [DIMETHOXYAROMATHECIN] | > 100 µM | > 100 µM | 57.3 µM | > 100 µM | > 100 µM | > 100 µM | > 100 µM | > 100 µM |  |
|  | Weak activity |  | COc1cc2c3c(n(C)c(=O)c2cc1OC)-c1cc2c(cc1/C3=C\CCCCl)OCO2 |  |  |  |  |  | > 100 µM |  | > 100 µM |  |
|  |  |  | COc1cc2c3c(n(C)c(=O)c2cc1OC)-c1cc2c(cc1/C3=C/CCCCCBr)OCO2 |  |  |  |  |  |  |  |  | 7.8 µM |
|  |  |  | COc1cc2c3c(n(C)c(=O)c2cc1OC)-c1cc2c(cc1C3=O)OCO2 | 1.3 µM |  | 35 µM | 4.2 µM | 37 µM | 68 µM | 41 µM | 96 µM | 20 µM |
|  |  | greater activity than compound 2 | COc1cc2c3c(n(C)c(=O)c2cc1OC)-c1cc2c(cc1/C3=C/CCN)OCO2 | 0.071 µM | 0.56 µM | 0.028 µM | 0.2 µM | 0.37 µM | 0.58 µM | 0.42 µM | 1.8 µM | 0.34 µM |
